In ChEMBL document CHEMBL3739312, “Triazole-curcuminoids: A new class of derivatives for 'tuning' curcumin bioactivities?” (Bioorg Med Chem, 2016):
The source made the active and inactive calls. The calls are words filed in the database; no cut-off is given here.

Assays:
[1] = system: HeLa; experiment: Antiproliferative activity against human HeLa cells assessed as cell viability at 40 uM after 48 hrs relative to control; format: functional; details: read-out: Activity
Method in brief: (§1)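 Single fixed concentration of 40 µM against HeLa or SH-SY5Y cells; viability given as mean ± S.E.M., n = 8 from two separate experiments.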

[2] = system: HeLa; experiment: Inhibition of TNFalpha-induced NFkappaB activation assessed as TNFalpha-induced transcription level in human HeLa cells at 30 uM incubated for 6 hrs by luciferase reporter gene assay; format: cell-based; set-up: scale not given: the % may be the effect or the level left
Method in brief: (§2)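 HeLa NF-κB luciferase reporter: cells plated at 5 × 10³/well; after 8 h, TNFα (20 ng/mL) applied for 6 h with or without compound. Firefly luciferase normalized to pRLTK Renilla by dual-luciferase read-out; n = 6–11 from 3–6 experiments.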

[3] = system: SH-SY5Y; experiment: Antiproliferative activity against human SH-SY5Y cells assessed as cell viability at 40 uM after 48 hrs relative to control; format: functional; details: read-out: Activity; method in brief: as §1
[4] = system: SH-SY5Y; experiment: Antiproliferative activity against human SH-SY5Y cells assessed as cell viability after 48 hrs; format: functional, cell-based
[5] = system: HeLa; experiment: Antiproliferative activity against human HeLa cells assessed as cell viability after 48 hrs; format: functional, cell-based
[6] = biological target: T1, Tubulin (Homo sapiens) (UniProt P68371+Q9H4B7+P0DPH7+P68366+Q13509+Q71U36+P04350+Q3ZCM7+P07437+P68363+Q9BQE3+Q6PEY2+Q13885+Q9BVA1+Q9BUF5); experiment: Inhibition of tubulin polymerization in human HeLa cells assessed as increase in soluble fraction incubated for 16 hrs by cellular assay; format: cell-based
Method in brief: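 HeLa cells exposed 16 h; proteins extracted in presence of paclitaxel, pelletable and soluble fractions separated and resolved by SDS–PAGE.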

[7] = biological target: T1, Tubulin (Homo sapiens); experiment: Inhibition of tubulin (unknown origin) polymerization up to 60 uM; format: protein-complex assay
Method in brief: (§3)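 Cell-free fluorescence-based tubulin polymerization kit; compound tested from 10 µM up to 60 µM.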

[8] = system: HeLa; experiment: Potentiation of TNFalpha-induced NFkappaB activation in human HeLa cells at 3 uM incubated for 6 hrs by luciferase reporter gene assay; format: cell-based; method in brief: as §2
[9] = system: HeLa; experiment: Cell cycle arrest in human HeLa cells at IC50 to 2 times IC50 after 8 hrs by FACS analysis; format: functional, cell-based
Method in brief: (§4)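 HeLa cells seeded at 6 × 10⁵ cells/well, starved overnight, then exposed at IC50, 2× and 3× IC50 for 8 h or 16 h. Cells fixed in 70% EtOH overnight at −20 °C, then RNase-treated (100 µg/mL, 1 h, 37 °C) before cell-cycle phase analysis.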

[10] = system: HeLa; experiment: Cell cycle arrest in human HeLa cells assessed as accumulation at […] phase at IC50 to 2 times IC50 after 16 hrs by FACS analysis; format: functional, cell-based; method in brief: as §4
[11] = biological target: T1, Tubulin (Homo sapiens); experiment: Inhibition of tubulin (unknown origin) polymerization at 10 uM; format: protein-complex assay; method in brief: as §3

| IC50 [4] | IC50 [5] | inhibition [6] | Activity [7] | Activity [11] | inhibition [7] | Structure (SMILES) | viability at 40 µM [1] | Activity [2] | viability at 40 µM [3] | fold change (FC) [8] | Activity [9] | Activity [10] |
| --- | --- | --- | --- | --- | --- | --- | --- | --- | --- | --- | --- | --- |
|  |  |  |  |  |  | COc1cc(/C=C/c2cn(/C=C/c3ccccc3)nn2)cc(OC)c1OC | 52.1% | 65.3% | 69.2% |  |  |  |
| 11.3 µM | 34 µM |  |  |  |  | COc1ccc(/C=C/c2cn(/C=C/c3ccc(O)cc3)nn2)cc1 | 66.3% | 131% | 25.7% |  |  |  |
|  |  |  |  |  |  | COc1ccc(/C=C/c2cn(/C=C/c3cccc(OC)c3)nn2)cc1 | 55.1% | 81.3% | 52% |  |  |  |
|  |  |  |  |  |  | COc1cccc(/C=C/c2cn(/C=C/c3ccccc3)nn2)c1 | 93.9% | 87% | 88.7% |  |  |  |
|  |  |  |  |  |  | COc1ccc(/C=C/c2cn(/C=C/c3ccccc3)nn2)cc1 | 69.2% | 74.5% | 126% |  |  |  |
|  |  |  |  |  |  | COc1cc(/C=C/n2cc(/C=C/c3ccc(O)cc3)nn2)ccc1O | 83.5% | 73.2% | 50.3% |  |  |  |
|  |  |  |  |  |  | Oc1ccc(/C=C/n2cc(/C=C/c3ccccc3)nn2)cc1 | 50.7% | 88.9% | 48% |  |  |  |
|  |  |  |  |  |  | Oc1ccc(/C=C/c2cn(/C=C/c3ccccc3)nn2)cc1 | 39.5% | 85.4% | 70.6% |  |  |  |
|  |  |  |  |  |  | COc1ccc(/C=C/c2cn(/C=C/c3ccc(O)c(OC)c3)nn2)cc1 | 67.9% | 146% | 50% |  |  |  |
|  |  | inactive | inactive |  |  | COc1cccc(/C=C/n2cc(/C=C/c3cc(OC)c(OC)c(OC)c3)nn2)c1 | 77.9% | 42.2% | 99.9% |  |  |  |
|  |  |  |  |  |  | Oc1ccc(/C=C/n2cc(/C=C/c3ccc(O)c(O)c3)nn2)cc1 | 60.1% | 124% | 60.4% |  |  |  |
|  |  |  |  |  |  | COc1cc(/C=C/c2cn(/C=C/c3ccc(O)cc3)nn2)ccc1O | 56.8% | 96% | 55.4% |  |  |  |
|  |  |  |  |  |  | COc1cccc(/C=C/n2cc(/C=C/c3ccccc3)nn2)c1 | 82.1% | 76.1% | 107% |  |  |  |
|  |  |  |  |  |  | COc1cccc(/C=C/n2cc(/C=C/c3ccc(O)cc3)nn2)c1 | 41.9% | 94.3% | 68.9% |  |  |  |
|  |  |  |  |  |  | Oc1ccc(/C=C/c2cn(/C=C/c3ccccc3)nn2)cc1O | 18.4% | 167% | 40.1% |  |  |  |
| 17.8 µM | 36.4 µM | inactive | inactive |  |  | COc1cc(/C=C/c2cn(/C=C/c3ccc(O)c(OC)c3)nn2)ccc1O | 50.5% | 48% | 36.1% | 2 |  |  |
|  |  |  |  |  |  | COc1cccc(/C=C/n2cc(/C=C/c3ccc(O)c(OC)c3)nn2)c1 | 66.9% | 57% | 66.3% |  |  |  |
| 1.7 µM | 1.5 µM | inactive | inactive |  |  | COc1cc(/C=C/c2cn(/C=C/c3ccc(O)cc3)nn2)cc(OC)c1OC | 19.2% | 14.6% | 21.3% |  | inactive | Active |
|  |  |  |  |  |  | COc1cccc(/C=C/c2cn(/C=C/c3cccc(OC)c3)nn2)c1 | 92.8% | 71% | 71.4% |  |  |  |
| 16.1 µM | 21.8 µM | inactive |  | inactive | Active | COc1cc(/C=C/C(=O)CC(=O)/C=C/c2ccc(O)c(OC)c2)ccc1O [CURCUMIN] | 42.5% | 60.5% | 22.6% |  | inactive | Active |
| 9 µM | 17.2 µM |  |  |  |  | COc1cccc(/C=C/c2cn(/C=C/c3ccc(O)cc3)nn2)c1 | 30.4% | 61.5% | 37.9% |  |  |  |
| 7.8 µM | 13.6 µM | inactive | inactive |  |  | COc1cc(/C=C/n2cc(/C=C/c3cc(OC)c(OC)c(OC)c3)nn2)ccc1O | 23% | 27.5% | 23.5% |  | inactive | Active |
|  |  |  |  |  |  | Oc1ccc(/C=C/c2cn(/C=C/c3ccc(O)cc3)nn2)cc1 | 55.3% | 112% | 49.6% |  |  |  |
|  |  |  |  |  |  | COc1cc(/C=C/c2cn(/C=C/c3ccccc3)nn2)ccc1O | 79.5% | 138% | 110% |  |  |  |
|  |  |  |  |  |  | COc1cccc(/C=C/c2cn(/C=C/c3ccc(O)c(OC)c3)nn2)c1 (mixture of isomers) | 38.7% | 88.9% | 65.3% |  |  |  |
|  |  |  |  |  |  | COc1cc(/C=C/n2cc(/C=C/c3ccccc3)nn2)ccc1O | 84.3% | 144% | 86.7% |  |  |  |
| 17 µM | 18.7 µM |  |  |  |  | COc1cccc(/C=C/n2cc(/C=C/c3ccc(O)c(O)c3)nn2)c1 | 16.6% | 97% | 27.7% |  |  |  |
|  |  |  |  |  |  | C(=C\c1cn(/C=C/c2ccccc2)nn1)/c1ccccc1 | 70% | 79.9% | 118% |  |  |  |
| 6.9 µM | 11.7 µM | inactive | inactive |  |  | COc1ccc(/C=C/c2cn(/C=C/c3ccc(O)c(OC)c3)nn2)cc1O | 7.9% | 15.3% | 18.1% |  | inactive | Active |
